Measured values taken from ChEMBL document CHEMBL3774372, “Design, physico-chemical properties and biological evaluation of some new N-[(phenoxy)alkyl]- and N-{2-[2-(phenoxy)ethoxy]ethyl}aminoalkanols as anticonvulsant agents” (Bioorg Med Chem, 2016).
Activity calls are given as the source filed them.

Tests used:
Vibrio harveyi [1] = test: Mutagenicity in Vibrio harveyi BB7X assessed as number of colonies after 48 hrs (reference value: 15 to 16 no_unit); type: ADME, organism-based; conditions: in vivo
Procedure, shortened: (§1)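 Vibrio harveyi mutagenicity test: test compound was added to exponentially growing cultures (A600 = 0.1, 30 °C) and grown to OD600 0.3–0.4. Then 5 × 10^6 cells were plated on BOSS agar with neomycin (final 100 µg/mL) and incubated 48 h at 30 °C. Neomycin-resistant colonies were counted. Triplicate; controls were water, DMSO and NQNO 40 ng/mL.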

Vibrio harveyi [2] = test: Mutagenicity in Vibrio harveyi BB7XM assessed as number of colonies after 48 hrs (reference value: 14 no_unit); type: ADME, organism-based; conditions: in vivo; procedure, shortened: as §1
Vibrio harveyi [3] = test: Mutagenicity in Vibrio harveyi BB7M assessed as number of colonies after 48 hrs (reference value: 13 to 14 no_unit); type: ADME, organism-based; conditions: in vivo; procedure, shortened: as §1
Vibrio harveyi [4] = test: Mutagenicity in Vibrio harveyi BB7 assessed as number of colonies after 48 hrs (reference value: 13 to 14 no_unit); type: ADME, organism-based; conditions: in vivo; procedure, shortened: as §1
Mus musculus [5] = test: Anticonvulsant activity in mouse assessed as protection against subcutaneous pentylenetetrazol-induced seizures at 30 mg/kg, ip measured after 0.5 hrs; type: functional, organism-based
Procedure, shortened: (§2)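 Mice dosed ip as 0.5% methylcellulose suspension; pentylenetetrazole 85 mg/kg in 0.9% NaCl injected subcutaneously into posterior midline, animals watched at least 30 min. Protection = no threshold seizure (single clonic spasm episode lasting ≥5 s); scored protected/tested.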

Mus musculus [6] = test: Anticonvulsant activity in mouse assessed as protection against maximal electric shock-induced seizures at 30 mg/kg, ip measured after 0.5 hrs; type: functional, organism-based
Procedure, shortened: (§3)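 Mice dosed ip with suspension in 0.5% methylcellulose; maximal electroshock applied at the listed time after dosing. Protection = abolition of hindlimb tonic extension component of seizure; reported as animals protected/animals tested.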

Mus musculus [7] = test: Neurotoxicity in mouse at 300 mg/kg, ip after 0.5 hrs by rotarod test; type: toxicity, organism-based; conditions: in vivo
Procedure, shortened: (§4)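 Mice were dosed ip with compound suspended in 0.5% methylcellulose. Rotarod: a 1 in. knurled rod turning at 6 rpm. Neurotoxicity was scored as failure to stay on the rod for at least 1 min in each of three trials. Results are given as the number of animals affected out of the number tested.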

Mus musculus [8] = test: Neurotoxicity in mouse at 30 mg/kg, ip after 0.5 hrs by rotarod test; type: toxicity, organism-based; conditions: in vivo; procedure, shortened: as §4
Mus musculus [9] = test: Anticonvulsant activity in mouse assessed as protection against subcutaneous pentylenetetrazol-induced seizures at 100 mg/kg, ip measured after 4 hrs; type: functional, organism-based; procedure, shortened: as §2
Vibrio harveyi [10] = test: Antimutagenic activity against Vibrio harveyi BB7X assessed as inhibition of NQNO-induced mutagenicity after 48 hrs; type: functional
Procedure, shortened: (§5)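 V. harveyi cultures grown exponentially to A600 0.1 at 30 °C, exposed to test compound for 15 min, then to NQNO, and grown on to A600 0.3–0.4. 5 × 10⁶ cells plated on BOSS agar with neomycin (100, final). Neomycin-resistant colonies counted after 48 h at 30 °C. Result given as % inhibition of NQNO mutagenicity; three independent repeats.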

Vibrio harveyi [11] = test: Antimutagenic activity against Vibrio harveyi BB7 assessed as inhibition of NQNO-induced mutagenicity after 48 hrs; type: functional; procedure, shortened: as §5
Mus musculus [12] = test: Anticonvulsant activity in mouse assessed as protection against maximal electric shock-induced seizures at 100 mg/kg, ip measured after 4 hrs; type: functional, organism-based; procedure, shortened: as §3
Mus musculus [13] = test: Anticonvulsant activity in mouse assessed as protection against subcutaneous pentylenetetrazol-induced seizures at 30 mg/kg, ip measured after 4 hrs; type: functional, organism-based; procedure, shortened: as §2
Vibrio harveyi [14] = test: Antimutagenic activity against Vibrio harveyi BB7M assessed as inhibition of NQNO-induced mutagenicity after 48 hrs; type: functional; procedure, shortened: as §5
Mus musculus [15] = test: Anticonvulsant activity in mouse assessed as protection against maximal electric shock-induced seizures at 30 mg/kg, ip measured after 4 hrs; type: functional, organism-based; procedure, shortened: as §3
Mus musculus [16] = test: Neurotoxicity in mouse at 100 mg/kg, ip after 4 hrs by rotarod test; type: toxicity, organism-based; conditions: in vivo; procedure, shortened: as §4
Mus musculus [17] = test: Neurotoxicity in mouse at 30 mg/kg, ip after 4 hrs by rotarod test; type: toxicity, organism-based; conditions: in vivo; procedure, shortened: as §4
Vibrio harveyi [18] = test: Antimutagenic activity against Vibrio harveyi BB7XM assessed as inhibition of NQNO-induced mutagenicity after 48 hrs; type: functional; procedure, shortened: as §5
Mus musculus [19] = test: Anticonvulsant activity in mouse assessed as protection against subcutaneous pentylenetetrazol-induced seizures at 100 mg/kg, ip measured after 0.5 hrs; type: functional, organism-based; procedure, shortened: as §2
Mus musculus [20] = test: Anticonvulsant activity in mouse assessed as protection against maximal electric shock-induced seizures at 100 mg/kg, ip measured after 0.5 hrs; type: functional, organism-based; procedure, shortened: as §3
Rattus norvegicus [21] = test: Neurotoxicity in rat at 30 mg/kg, po after 1 hr by rotarod test; type: toxicity, organism-based; conditions: in vivo
Rattus norvegicus [22] = test: Neurotoxicity in rat at 30 mg/kg, po after 0.5 hrs by rotarod test; type: toxicity, organism-based; conditions: in vivo
Rattus norvegicus [23] = test: Neurotoxicity in rat at 30 mg/kg, po after […] by rotarod test; type: toxicity, organism-based; conditions: in vivo
Rattus norvegicus [24] = test: Anticonvulsant activity in rat assessed as protection against maximal electric shock-induced seizures at 30 mg/kg, po measured after 0.5 hrs; type: functional, organism-based
Procedure, shortened: (§6)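 Rats dosed ip or orally as 0.5% methylcellulose suspension; maximal electroshock at listed time. Protection = abolition of hindlimb tonic extension; 4 rats per group, scored protected/tested.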

Rattus norvegicus [25] = test: Neurotoxicity in rat at 30 mg/kg, po after 2 hrs by rotarod test; type: toxicity, organism-based; conditions: in vivo
Rattus norvegicus [26] = test: Anticonvulsant activity in rat assessed as protection against maximal electric shock-induced seizures at 30 mg/kg, po measured after 2 hrs; type: functional, organism-based; procedure, shortened: as §6
Rattus norvegicus [27] = test: Anticonvulsant activity in rat assessed as protection against maximal electric shock-induced seizures at 30 mg/kg, po measured after 1 hr; type: functional, organism-based; procedure, shortened: as §6
Rattus norvegicus [28] = test: Anticonvulsant activity in rat assessed as protection against maximal electric shock-induced seizures at 30 mg/kg, po measured after […]; type: functional, organism-based
Rattus norvegicus [29] = test: Neurotoxicity in rat at 30 mg/kg, po after 4 hrs by rotarod test; type: toxicity, organism-based; conditions: in vivo
Mus musculus [30] = test: Neurotoxicity in mouse at 100 mg/kg, ip after 0.5 hrs by rotarod test; type: toxicity, organism-based; conditions: in vivo; procedure, shortened: as §4
Mus musculus [31] = test: Anticonvulsant activity in mouse assessed as protection against maximal electric shock-induced seizures at 3 mg/kg, ip measured after 0.5 hrs; type: functional, organism-based; procedure, shortened: as §3

| SMILES | Activity (Vibrio harveyi [1]) | Activity (Vibrio harveyi [2]) | Activity (Vibrio harveyi [3]) | Activity (Vibrio harveyi [4]) | Activity (Mus musculus [5]) | Activity (Mus musculus [6]) | Activity (Mus musculus [7]) | Activity (Mus musculus [8]) | Activity (Mus musculus [9]) | Activity (Mus musculus [12]) | Activity (Mus musculus [13]) | Activity (Mus musculus [15]) | Activity (Mus musculus [16]) | Activity (Mus musculus [17]) | Activity (Mus musculus [19]) | Activity (Mus musculus [20]) | Activity (Mus musculus [30]) | other results |
| --- | --- | --- | --- | --- | --- | --- | --- | --- | --- | --- | --- | --- | --- | --- | --- | --- | --- | --- |
| Cc1cccc(OCCOCCN[C@H]2CC[C@H](O)CC2)c1C | 27 | 20 | 25 | 22 | – | – | – | – | – | – | – | – | – | – | – | – | – | – |
| Cc1cccc(C)c1OCCOCCN1CCC(O)CC1 | 16 | 26 | 18 | 22 | inactive | inactive | Toxic | Non-toxic | inactive | inactive | inactive | inactive | Non-toxic | Non-toxic | – | – | – | inhibition (INH) (Vibrio harveyi [10]): 12%; inhibition (INH) (Vibrio harveyi [11]): 84%; inhibition (INH) (Vibrio harveyi [14]): 34%; inhibition (INH) (Vibrio harveyi [18]): 26% |
| Cc1cccc(OCCNC(C)CO)c1C (stereo not drawn) | – | – | – | – | inactive | inactive | Toxic | Non-toxic | inactive | inactive | inactive | inactive | Non-toxic | Non-toxic | inactive | Active | – | – |
| Cc1cc(C)c(OCCN[C@H]2CC[C@H](O)CC2)c(C)c1 | – | – | – | – | inactive | inactive | Toxic | Non-toxic | – | inactive | inactive | inactive | Non-toxic | Non-toxic | inactive | Active | – | Activity (Rattus norvegicus [21]): Non-toxic; Activity (Rattus norvegicus [22]): Non-toxic; Activity (Rattus norvegicus [23]): Non-toxic; Activity (Rattus norvegicus [24]): inactive; Activity (Rattus norvegicus [25]): Non-toxic; Activity (Rattus norvegicus [26]): inactive; Activity (Rattus norvegicus [27]): inactive; Activity (Rattus norvegicus [28]): inactive; Activity (Rattus norvegicus [29]): Non-toxic |
| Cc1ccc(OCCN[C@H](C)CO)c(C)c1 | 17 | 23 | 26 | 22 | – | – | – | – | – | – | – | – | – | – | – | – | – | – |
| CCC(CO)NCCCOc1cccc(C)c1C (stereo not drawn) | – | – | – | – | inactive | inactive | Toxic | Non-toxic | inactive | inactive | inactive | inactive | Non-toxic | Non-toxic | inactive | Active | Toxic | – |
| CCC(CO)NCCOc1cccc(C)c1C (stereo not drawn) | – | – | – | – | inactive | inactive | – | Non-toxic | inactive | inactive | inactive | inactive | Non-toxic | Non-toxic | inactive | Active | Toxic | – |
| Cc1cccc(OCCNC(C)(C)CO)c1C | – | – | – | – | inactive | inactive | Toxic | Non-toxic | inactive | inactive | inactive | inactive | Non-toxic | Non-toxic | inactive | Active | – | – |
| Cc1cccc(OCCCNC(C)CO)c1C (stereo not drawn) | – | – | – | – | inactive | inactive | Toxic | Non-toxic | inactive | inactive | inactive | inactive | Non-toxic | Non-toxic | inactive | Active | Toxic | – |
| Cc1cc(C)c(OCCN[C@@H]2CCCC[C@H]2O)c(C)c1 (racemic) | – | – | – | – | inactive | Active | Toxic | Non-toxic | inactive | inactive | inactive | inactive | Non-toxic | Non-toxic | – | – | Toxic | Activity (Rattus norvegicus [21]): Non-toxic; Activity (Rattus norvegicus [22]): Non-toxic; Activity (Rattus norvegicus [23]): Non-toxic; Activity (Mus musculus [31]): inactive; Activity (Rattus norvegicus [24]): inactive; Activity (Rattus norvegicus [25]): Non-toxic; Activity (Rattus norvegicus [26]): inactive; Activity (Rattus norvegicus [27]): inactive; Activity (Rattus norvegicus [29]): Non-toxic |
